The text below walks through data of ChEMBL document CHEMBL1125383, “Benzazepinone calcium channel blockers. 4. Structure-activity overview and intracellular binding site” (J Med Chem, 1992).

Some results are limits rather than exact numbers.

Data set [1] in a line: Concentration required to cause 50% relaxation of maximal contraction in circumferential rabbit aorta strips in response to KCl (100 mM). It is filed as functional, tissue-based, Oryctolagus cuniculus.
Data set [2] concerns the target T1, Voltage-gated L-type calcium channel (Rattus norvegicus, UniProt P22002+Q02485+P27732). As to the kind of experiment: Percentage decrease in blood pressure at a dose of 135 uM/kg for 0-6 h in spontaneously hypertensive rats. The class given is functional, tissue-based. In short, it runs like this: (§1)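 Spontaneously hypertensive rats, n = 5, given 135 µmol/kg orally; systolic pressure recorded directly; maximum percent fall from predrug control noted within 0-6, 6-12 and 12-18 h windows after dosing; mean of five rats.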

The target in data set [3] is T1, Voltage-gated L-type calcium channel. As to the kind of experiment: Percentage decrease in blood pressure at a dose of 135 uM/kg for 12-18 hr in spontaneously hypertensive rats. It is filed as functional, tissue-based. In short, it runs like this: as §1
Data set [4] in a line: Partition coefficient (logP). It is filed as physicochemical. Conditions: octanol/water.
In data set [5] the target is T1, Voltage-gated L-type calcium channel. As to the kind of experiment: Percentage decrease in blood pressure at a dose of 135 uM/kg for 6-12 hr in spontaneously hypertensive rats. The class given is functional, tissue-based. In short, it runs like this:
as §1

For orientation: IC50 means the concentration at which inhibition is half-maximal. A low value points to greater potency in that assay. A word on the logP: it is the decadic logarithm of the partition coefficient of the neutral form, usually between octanol and water. For `C=CC[C@H]1C(=O)N(CCN(C)C)c2cccc(C(F)(F)F)c2C[C@H]1c1ccc(OC)cc1`, the IC50 in data set [1] (Oryctolagus cuniculus, Aorta) was 100 nM. Further, the figures for the “Decrease in blood pressure” value in data set [2] and in data set [3] were 24% and 29%, respectively. This compound registered a logP in data set [4] of 4.6.

With `CCOC(=O)c1cccc2c1C[C@@H](c1ccc(OC)cc1)[C@@H](OC(C)=O)C(=O)N2CCN(C)C`, the “Decrease in blood pressure” value in data set [2] is on record as 4%; in data set [3], 5%; in data set [5], 6%. The compound further displayed a logP in data set [4] of 2.2.

For `C=CC[C@H]1C(=O)N(CCN(C)C)c2ccccc2C[C@H]1c1ccc(OC)cc1`, the “Decrease in blood pressure” value worked out at 25% in data set [2], 18% in data set [3] and 23% in data set [5]. In data set [4], this compound had a logP of 3.3.

As to `COc1ccc([C@@H]2Cc3cc(OC(F)F)ccc3N(CCN(C)C)C(=O)[C@@H]2OC(C)=O)cc1`, the IC50 in data set [1] (Oryctolagus cuniculus, Aorta) is 960 nM. The “Decrease in blood pressure” value in data set [2] is recorded as 12%; in data set [3] it was 16%; in data set [5] it was 13%. The logP in data set [4] stood at 1.8.

With `COc1ccc([C@@H]2Cc3c(C(=O)OCc4ccccc4)cccc3N(CCN(C)C)C(=O)[C@@H]2OC(C)=O)cc1`, in data set [1] (Oryctolagus cuniculus, Aorta), 3500 nM corresponded to half-maximal inhibition (IC50). Moreover, the “Decrease in blood pressure” value came to 4% in data set [2], 8% in data set [3] and 8% in data set [5]. This compound had a logP in data set [4] of 3.3.

As to `COc1ccc([C@@H]2Cc3cc(Sc4ccccc4)ccc3N(CCN(C)C)C(=O)[C@@H]2OC(C)=O)cc1`, the IC50 in data set [1] (Oryctolagus cuniculus, Aorta) is 690 nM. Also, the “Decrease in blood pressure” value in data set [2] stood at 15%; in data set [3], 19%; in data set [5], 17%. For the same compound, the logP in data set [4] is 3.8.

On to `COc1ccc([C@@H]2Cc3c(ccc(Br)c3OC)N(CCN(C)C)C(=O)[C@@H]2C)cc1`, for which the IC50 in data set [1] (Oryctolagus cuniculus, Aorta) is 85 nM. Besides, the “Decrease in blood pressure” value in data set [2] stood at 9%; in data set [3], 14%; in data set [5], 12%. In addition, in data set [4], the logP was 3.4.

`COc1ccc([C@@H]2Cc3c(OC)cccc3N(CCN(C)C)C(=O)[C@@H]2OC(C)=O)cc1`: the “Decrease in blood pressure” value is 0% in data set [2], 1% in data set [3] and 0% in data set [5]. Besides, in data set [4], the logP was 1.9.

Turning to `COc1ccc([C@@H]2Cc3cc(C(F)(F)F)ccc3N(CCN(C)C)C(=O)[C@@H]2NC(C)=O)cc1`, the IC50 in data set [1] (Oryctolagus cuniculus, Aorta) stood at 9200 nM. Besides, the “Decrease in blood pressure” value in data set [2] is recorded as 12%; in data set [3], 10%; in data set [5], 12%. This compound also yielded a logP in data set [4] of 1.6.

`COc1ccc([C@@H]2Cc3c(OC)cccc3N(CCN(C)C)C(=O)[C@@H]2C)cc1` came in with an IC50 in data set [1] (Oryctolagus cuniculus, Aorta) of 420 nM. The “Decrease in blood pressure” value in data set [2] was found to be 7%; in data set [3], 8%; in data set [5], 10%. The compound further returned a logP in data set [4] of 2.6.

`COc1ccc([C@@H]2Cc3c(cccc3[N+](=O)[O-])N(CCN(C)C)C(=O)[C@@H]2OC(C)=O)cc1` yielded an IC50 in data set [1] (Oryctolagus cuniculus, Aorta) of 370 nM. Besides, the figures for the “Decrease in blood pressure” value in data set [2], in data set [3] and in data set [5] were 16%, 14% and 12%, respectively. For the same compound, in data set [4], the logP turned out to be 1.7.

As for `COc1ccc([C@@H]2Cc3c(Cl)cccc3N(CCN(C)C)C(=O)[C@@H]2OC(C)=O)cc1`, the “Decrease in blood pressure” value came to 9% in data set [2], 11% in data set [3] and 8% in data set [5]. The same compound had a logP in data set [4] of 2.4.

Compound `CC[C@H]1C(=O)N(CCN(C)C)c2cccc(C(F)(F)F)c2C[C@H]1c1ccc(OC)cc1` displayed an IC50 in data set [1] (Oryctolagus cuniculus, Aorta) of 12 nM. Further, the “Decrease in blood pressure” value in data set [2] worked out at 21%; in data set [3], 15%; in data set [5], 19%. The same compound gave a logP in data set [4] of 4.3.

Consider `COc1ccc([C@@H]2Cc3cc(C(F)(F)F)ccc3N(CCN(C)C)C(=O)[C@@H]2SC(C)=O)cc1`, for which, in data set [1] (Oryctolagus cuniculus, Aorta), inhibition was half-maximal at 68 nM (IC50). The “Decrease in blood pressure” value in data set [2] was 13%; in data set [3], 23%; in data set [5] it was 18%. This compound also yielded a logP in data set [4] of 3.4.

Compound `COc1ccc([C@@H]2Cc3c(C)cccc3N(CCN(C)C)C(=O)[C@@H]2OC(C)=O)cc1` showed an IC50 in data set [1] (Oryctolagus cuniculus, Aorta) of 2500 nM. Also, the “Decrease in blood pressure” value in data set [2] turned out to be 6%; in data set [3] it was 12%; in data set [5], 10%. For the same compound, the logP in data set [4] was 1.7.

For the compound `COc1ccc([C@@H]2Cc3c(C(N)=O)cccc3N(CCN(C)C)C(=O)[C@@H]2OC(C)=O)cc1`, in data set [1] (Oryctolagus cuniculus, Aorta), the IC50 is over 30000 nM. Moreover, the “Decrease in blood pressure” value in data set [2] amounted to 13%; in data set [3] it was 12%; in data set [5], 12%. The compound also returned a log partition coefficient (logP) in data set [4] of -1.

For the compound `COc1ccc([C@@H]2Cc3c(cccc3C(F)(F)F)N(CCN(C)C)C(=O)[C@@H]2O)cc1`, the “Decrease in blood pressure” value came out at 21% in data set [2], 28% in data set [3] and 26% in data set [5]. This compound yielded a logP in data set [4] of 2.1.

In data set [1] (Oryctolagus cuniculus, Aorta), `COc1ccc([C@@H]2Cc3cc(OCc4ccccc4)ccc3N(CCN(C)C)C(=O)[C@@H]2OC(C)=O)cc1` returned an IC50 of 730 nM. In addition, the “Decrease in blood pressure” value in data set [2] is recorded as 8%; in data set [3], 11%; in data set [5], 10%. In data set [4], this compound gave a logP of 3.4.

With `COc1ccc([C@@H]2Cc3c(ccc(Br)c3OC)N(CCN(C)C)C(=O)[C@@H]2OC(C)=O)cc1`, 580 nM corresponded to half-maximal inhibition in data set [1] (Oryctolagus cuniculus, Aorta) (IC50). In addition, the “Decrease in blood pressure” value in data set [2] is listed as 18%; in data set [3], 11%; in data set [5], 12%. This compound registered a logP in data set [4] of 2.4.

Regarding `COc1ccc([C@@H]2Cc3cc(SC(C)(C)C)ccc3N(CCN(C)C)C(=O)[C@@H]2OC(C)=O)cc1`, in data set [1] (Oryctolagus cuniculus, Aorta), the IC50 was 9000 nM. Further, the “Decrease in blood pressure” value in data set [2] was found to be 10%; in data set [3], 14%; in data set [5], 11%. Besides, in data set [4], the logP came to 3.6.

Turning to `COc1ccc([C@@H]2Cc3cc(C(F)(F)F)ccc3N(CCN(C)C)C(=O)[C@@H]2CC(C)=O)cc1`, the results for the “Decrease in blood pressure” value in data set [2], in data set [3] and in data set [5] were 23%, 28% and 28%, respectively. The compound further gave a logP in data set [4] of 2.7.

As for `COc1ccc([C@@H]2Cc3c(C#N)cccc3N(CCN(C)C)C(=O)[C@@H]2OC(C)=O)cc1`, half-maximal inhibition in data set [1] (Oryctolagus cuniculus, Aorta) (IC50) required 120 nM. Moreover, the “Decrease in blood pressure” value turned out to be 9% in data set [2], 9% in data set [3] and 7% in data set [5]. This compound displayed a logP in data set [4] of 1.3.

Regarding `COc1ccc([C@H]2CC(=O)N(CCN(C)C)c3cccc(C(F)(F)F)c3C2)cc1`, in data set [1] (Oryctolagus cuniculus, Aorta), the IC50 was found to be 1100 nM. For the same compound, the “Decrease in blood pressure” value in data set [2] is given as 2%; in data set [3], 3%; in data set [5], 3%. The logP in data set [4] was 3.1.

With `COc1ccc([C@@H]2Cc3cc(OC)ccc3N(CCN(C)C)C(=O)[C@@H]2OC(C)=O)cc1`, the “Decrease in blood pressure” value came to 15% in data set [2], 10% in data set [3] and 8% in data set [5]. The logP in data set [4] is 1.2.

Compound `COc1ccc([C@@H]2Cc3cc(Oc4ccccc4)ccc3N(CCN(C)C)C(=O)[C@@H]2OC(C)=O)cc1` displayed an IC50 in data set [1] (Oryctolagus cuniculus, Aorta) of 440 nM. The “Decrease in blood pressure” value in data set [2] came out at 16%; in data set [3], 16%; in data set [5], 12%. Besides, the logP in data set [4] was determined as 3.1.

Turning to `COc1ccc([C@@H]2Cc3cc(SC)ccc3N(CCN(C)C)C(=O)[C@@H]2OC(C)=O)cc1`, 600 nM corresponded to half-maximal inhibition in data set [1] (Oryctolagus cuniculus, Aorta) (IC50). For the same compound, the figures for the “Decrease in blood pressure” value in data set [2], in data set [3] and in data set [5] were 19%, 21% and 20%, respectively. Moreover, in data set [4], the logP stood at 2.

In data set [1] (Oryctolagus cuniculus, Aorta), `COc1ccc([C@@H]2Cc3cc(OC(=O)C(C)(C)C)ccc3N(CCN(C)C)C(=O)[C@@H]2OC(C)=O)cc1` returned an IC50 of 5200 nM. Further, the entries for the “Decrease in blood pressure” value in data set [2], in data set [3] and in data set [5] were 13%, 16% and 14%, respectively. Moreover, the logP in data set [4] came out at 2.9.

As for `CCC[C@H]1C(=O)N(CCN(C)C)c2cccc(C(F)(F)F)c2C[C@H]1c1ccc(OC)cc1`, in data set [1] (Oryctolagus cuniculus, Aorta), the IC50 was 950 nM. Moreover, the “Decrease in blood pressure” value in data set [2] came out at 14%; in data set [3] it was 24%; in data set [5], 19%. The logP in data set [4] turned out to be 4.9.

For `COc1ccc([C@@H]2Cc3ccccc3N(CCN(C)C)C(=O)[C@@H]2OC(C)=O)cc1`, the “Decrease in blood pressure” value came out at 8% in data set [2], 13% in data set [3] and 8% in data set [5]. In data set [4], the logP amounted to 1.2.

As to `COc1ccc([C@@H]2Cc3ccccc3N(CCN(C)C)C(=O)[C@@H]2C)cc1`, in data set [1] (Oryctolagus cuniculus, Aorta), it took 1100 nM to reach half-maximal inhibition (IC50). Also, the “Decrease in blood pressure” value in data set [2] came to 6%; in data set [3], 8%; in data set [5] it was 4%. Also, the log partition coefficient (logP) in data set [4] stood at 2.5.

In the case of `COc1ccc([C@@H]2Cc3c(cccc3C(F)(F)F)N(CC(C)N(C)C)C(=O)[C@@H]2C)cc1` (stereo in doubt; 15l), the IC50 in data set [1] (Oryctolagus cuniculus, Aorta) stood at 360 nM. The figures for the “Decrease in blood pressure” value in data set [2], in data set [3] and in data set [5] were 26%, 14% and 17%, respectively.

In turn, `COc1ccc([C@@H]2Cc3c(cccc3C(F)(F)F)N(C(C)CN(C)C)C(=O)[C@@H]2C)cc1` (stereo in doubt; 15o) came in with an IC50 in data set [1] of 2300 nM. Moreover, the “Decrease in blood pressure” value in data set [2], in data set [3] and in data set [5] was 16% in each case.
